Laboratory results published in PMC12690059 (Dose-Response, 2025).
Where two headings read alike, the source gives them in different places. Each block holds one compound with its values, some of them ahead of it.

Key:
[1] = system: Nrf2/HO-1 and Casp-3 pathways; experiment: In vivo mechanistic validation using pathway inhibitors; set-up: species or system Sprague-Dawley (SD) rats; conditions: for Effect on P.indicus-induced reduction in serum cTn-T: ML385 30 mg/kg or Z-DEVD-FMK 1 mg/kg i.p. before P. indicus 54 mg/kg + ISO; for Intrinsic cardiotoxicity of inhibitor: control experiments
Procedure, shortened: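 Rats (n = 8/group) received the test extract at 54 mg/kg p.o. on days 1-14 and ISO 85 mg/kg s.c. on days 7-14. An Nrf2 inhibitor (30 mg/kg) or a caspase-3 inhibitor (1 mg/kg) was given i.p. 30 min before each gavage; an ISO + vehicle group was included. Inhibition was checked by myocardial HO-1/cleaved caspase-3 western blot. Myocardial SOD and MDA (homogenate, ELISA) and serum cTn-T were measured.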

[2] = assay type: in vivo, Sprague-Dawley rats
Procedure, shortened: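 Healthy SD rats (n = 6) received a single oral dose of extract at 54 mg/kg. Tail-vein blood (0.3 mL) was taken at 0, 0.25, 0.5, 1, 2, 4, 8, 12 and 24 h; plasma was stored at −80°C. Marker compounds were measured by validated HPLC-DAD (C18, 35°C, 0.1% formic acid water/methanol gradient).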

Bax = experiment: Western blot of myocardial Bax; assay type: in vivo, Sprague-Dawley (SD) rats; conditions: propranolol 30 mg/kg oral 14 days; ISO rats; Control = 1.00
HO-1 = experiment: Western blot of myocardial HO-1; assay type: in vivo, Sprague-Dawley (SD) rats; conditions: propranolol 30 mg/kg oral 14 days; ISO rats; Control = 1.00
[3] = system: ISO-induced myocardial ischemia; experiment: ECG monitoring; assay type: in vivo, Sprague-Dawley (SD) rats; conditions: propranolol 30 mg/kg oral 14 days
Procedure, shortened: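 Male SD rats (n = 10/group) were dosed orally for 14 days, with ISO 85 mg/kg s.c. on days 7-14. Twenty-four hours after the last ISO, rats were anesthetized with 2% pentobarbital sodium (30 mg/kg i.p.) and fixed supine. Lead II ECG was recorded for 60 min for ST-segment and T-wave changes, QRS duration and VPB incidence.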

Cleaved caspase-3 = experiment: Western blot of myocardial cleaved caspase-3; assay type: in vivo, Sprague-Dawley (SD) rats; conditions: propranolol 30 mg/kg oral 14 days; ISO rats; Control = 1.00
Bcl-2 = experiment: Western blot of myocardial Bcl-2; assay type: in vivo, Sprague-Dawley (SD) rats; conditions: propranolol 30 mg/kg oral 14 days; ISO rats; Control = 1.00
[4] = system: ISO-induced myocardial ischemia; experiment: Masson's trichrome staining, myocardial fibrotic area; assay type: in vivo, Sprague-Dawley (SD) rats; conditions: propranolol 30 mg/kg oral 14 days; ISO rats
Procedure, shortened: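 ISO model: SD rats, 14-day oral pretreatment, ISO 85 mg/kg s.c. on days 7-14. Paraffin heart sections (4 μm) were deparaffinized and stained with Weigert's iron hematoxylin, then Biebrich scarlet-acid fuchsin, phosphomolybdic-phosphotungstic acid and aniline blue; collagen stains blue. Images were taken at 200x. Fibrosis was expressed as collagen-positive area as a percentage of total myocardial area.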

[5] = system: ISO-induced myocardial ischemia; experiment: H&E histopathological score of myocardial tissue; assay type: in vivo, Sprague-Dawley (SD) rats; conditions: propranolol 30 mg/kg oral 14 days; ISO rats
Procedure, shortened: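 ISO model: SD rats, 14-day oral pretreatment, ISO 85 mg/kg s.c. on days 7-14. Hearts were fixed in 4% paraformaldehyde for 24 h, paraffin-embedded and cut at 4 μm. Sections were H&E-stained and examined by light microscopy for myocardial damage. Final scores were consensus evaluations.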

Nrf2 = experiment: Western blot of myocardial Nrf2; assay type: in vivo, Sprague-Dawley (SD) rats; conditions: propranolol 30 mg/kg oral 14 days; ISO rats; Control = 1.00
[6] = system: ISO-induced myocardial ischemia; experiment: Cardiac index; assay type: in vivo, Sprague-Dawley (SD) rats; conditions: propranolol 30 mg/kg oral 14 days; vs ISO
Procedure, shortened: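 Male SD rats (200 ± 20 g, n = 10/group) received oral gavage daily for 14 days, with ISO 85 mg/kg s.c. on days 7-14, 30 min post-gavage. After ECG, hearts were excised, rinsed in pre-cooled saline, blotted dry and weighed. Cardiac index = heart weight/body weight, in mg/g.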

[7] = Sprague-Dawley, rat, plasma, po, 54 mg/kg
[8] = rat plasma, single oral P. indicus extract 54 mg/kg, n = 6

Structure (SMILES): Cc1ccccc1C(=O)N1CCc2cc(-c3nc(NC(=O)Cc4ccc5c(c4)OCO5)sc3C)ccc21 [ML385]
Effect on P.indicus's antioxidant effect (SOD activity, MDA content) ([1]; ML385 30 mg/kg i.p. before P. indicus 54 mg/kg + ISO): nullified P.indicus’s antioxidant effect
Effect on P.indicus-induced reduction in serum cTn-T [1]: attenuated the P.indicus-induced reduction in serum cTn-T
Intrinsic cardiotoxicity of inhibitor [1]: ruled out intrinsic cardiotoxicity

Structure (SMILES): COC(=O)CC[C@H](NC(=O)[C@H](CC(=O)OC)NC(=O)OCc1ccccc1)C(=O)N[C@H](C(=O)N[C@@H](CC(=O)OC)C(=O)CF)C(C)C [Z-DEVD-FMK]
Effect on P.indicus-induced reduction in serum cTn-T [1]: attenuated the P.indicus-induced reduction in serum cTn-T
Effect on P.indicus suppression of cleaved caspase-3 (western blot) ([1]; Z-DEVD-FMK 1 mg/kg i.p. 30 min before each P. indicus gavage (54 mg/kg) + ISO): reversed the suppression of cleaved caspase-3
Effect on P.indicus's anti-apoptotic action ([1]; Z-DEVD-FMK 1 mg/kg i.p. before P. indicus 54 mg/kg + ISO): selectively blocked its anti-apoptotic action
Intrinsic cardiotoxicity of inhibitor [1]: ruled out intrinsic cardiotoxicity

Structure (SMILES): CC(C)NCC(O)COc1cccc2ccccc12 (stereo not drawn) [propranolol]
Relative expression of protein Bax (Bax): 1.74 ± 0.36
Relative expression of protein HO-1 (HO-1): 3.80 ± 0.64
ST-segment elevation ([3]; ISO 85 mg/kg s.c. days 7-14): 0.024 ± 0.033 mV
QRS duration ([3]; ISO rats): 0.041 ± 0.002 s
Ventricular premature beats (VPBs) ([3]; ISO rats): 1.2 ± 0.3 beats/60 min
Relative expression of protein Cleaved caspase-3 (Cleaved caspase-3): 2.48 ± 0.63
Relative expression of protein Bcl-2 (Bcl-2): 0.63 ± 0.08
Fibrotic area (Masson's trichrome) [4]: 11.2 ± 2.1%
Pathological score (H&E) vs ISO group [5]: significantly lower
Relative expression of protein Nrf2 (Nrf2): 2.55 ± 0.21
ISO-induced increase of cardiac index (heart weight/body weight ratio) [6]: significantly attenuated

The next lines start with the values.

AUC(0-t) [2, 7]: 7210 ± 950 ng·h/mL
Cmax [2, 7]: 2450 ± 300 ng/mL
Tmax [2, 7]: 0.25 ± 0.08 h
half-life [2, 7]: 1.8 ± 0.2 h
Structure (SMILES): CCCCC/C=C\C/C=C\CCCCCCCC(=O)O [Linoleic acid]

AUC(0-t) [2, 7]: 5950 ± 720 ng·h/mL
Cmax [2, 7]: 1280 ± 150 ng/mL
half-life [2, 7]: 3.2 ± 0.4 h
Tmax [2, 8]: 0.50 ± 0.12 h
Structure (SMILES): O=c1c(O[C@@H]2O[C@H](CO)[C@@H](O)[C@H](O)[C@H]2O)c(-c2ccc(O)c(O)c2)oc2cc(O)cc(O)c12 [Quercetin-3-O-glucoside]

AUC0-24h [2, 8]: 3420 ± 510 ng·h/mL
Cmax [2, 8]: 850 ± 110 ng/mL
Tmax [2, 8]: 0.52 ± 0.15 h
t1/2 [2, 8]: 2.8 ± 0.3 h
Structure (SMILES): COc1cc(/C=C/C(=O)O)ccc1O [Ferulic acid]
